The experiment in a line: S. cerevisiae growth inhibition, turbidity – wild-type and eIF2Bepsilon R284H mutant, A595, cytotoxicity control for eIF2B function restoration project, primary screen (AID 685).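 Also: 0% = untreated cell controls and 100% = YPD media blanks without cells.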 Conditions: 16 h, stronger effect = higher value, screened at 25 µM (by protocol). In a few lines: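 system = S. cerevisiae wild-type or eIF2Bepsilon-R284H mutant strain | buffer or medium = YPD medium | dosing = one dose, 25 µM compound, 0.2% DMSO | schedule = 16 h at 30 °C | measured by = A595 turbidity | evaluation = growth inhibition (%) versus cell controls and blanks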

The mark [1] stands for this setting: S. cerevisiae eIF2Bepsilon-R284H mutant growth.

The campaign covered roughly 30,000 compounds. About 80 (0.3%) were called active.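 The calls were made as follows: active = mutant and wild-type yeast strains alike exhibit over 30% growth inhibition; inconclusive = a strain exceeds 50% while the second remains under 30%; inactive = the rest.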 The list comes from a sample in which actives are over-represented; it also holds similar structures and randomly drawn compounds.

With `COc1cccc(N2CC(C(=O)Nc3c(C)cccc3C)CC2=O)c1` (stereo not drawn), the growth inhibition was -17.4% under setting [1] and -10.6% (inactive) (S. cerevisiae wild-type growth).

For the compound `CN(C)/C=C1/C(=O)Nc2ccccc21`, the growth inhibition under setting [1] amounted to 0% and the growth inhibition (S. cerevisiae wild-type growth) is 16.7% (inactive).

As to `CCOc1ccc(S(=O)(=O)Nc2ccc(S(=O)(=O)Nc3cc(OC)ccc3OC)cc2)cc1`, the growth inhibition is, setting by setting: under setting [1], 6.38%; (S. cerevisiae wild-type growth) 5.67% (inactive).

Turning to `Cc1ccc(Cc2c(C)nc3nc(SCC(=O)NCCN4CCOCC4)nn3c2C)cc1`, the growth inhibition was 0% under setting [1] and 3.33% (inactive) (S. cerevisiae wild-type growth).

For `O=c1[nH]nc(CSCc2ccccc2Cl)[nH]1`, the growth inhibition is, setting by setting: under setting [1], -3.13%; (S. cerevisiae wild-type growth) -3.79% (inactive).

In the case of `CCSc1ccccc1C(=O)NCc1ccc(OC)cc1`, the growth inhibition by setting is: under setting [1], 10.3%; (S. cerevisiae wild-type growth) 2.69% (inactive).

As to `O=S(=O)(NCC1OCCc2ccccc21)c1ccccc1` (stereo not drawn), the growth inhibition was 15.2% under setting [1] and 16.1% (inactive) (S. cerevisiae wild-type growth).

Consider `COc1cccc2cc(C(=O)N3CCN(C(=O)c4ccccc4)CC3)c(=O)oc12`, for which the growth inhibition was 9.38% under setting [1] and 8.28% (inactive) (S. cerevisiae wild-type growth).

As for `CCOC(=O)CSc1nc2ccc(C)cc2[nH]1`, the growth inhibition is, setting by setting: under setting [1], 0%; (S. cerevisiae wild-type growth) -5.43% (inactive).

As to `OC(c1ccccc1)c1nccn1Cc1ccccc1` (stereo not drawn), the growth inhibition is, setting by setting: under setting [1], 6.98%; (S. cerevisiae wild-type growth) 31% (inactive).

For the compound `FC(F)(F)c1nnc2ccc(N3CCN(c4ccccc4)CC3)nn12`, the growth inhibition is, setting by setting: under setting [1], 9.68%; (S. cerevisiae wild-type growth) 11.8% (inactive).

Regarding `Cc1ccc(CNC(=O)COc2ccc(S(=O)(=O)NC(C)C)cc2)cc1`, the growth inhibition was 11.6% under setting [1] and 20.3% (inactive) (S. cerevisiae wild-type growth).

With `Cc1ccc(OCC(=O)Nn2cnc3ccccc32)cc1`, the growth inhibition by setting is: under setting [1], -33.3%; (S. cerevisiae wild-type growth) -14% (inactive).

As for `COC(=O)c1ccc(S(=O)(=O)c2ccc(C(=O)OC)s2)s1`, the growth inhibition is, setting by setting: under setting [1], -35.1%; (S. cerevisiae wild-type growth) -57.5% (inactive).

As for `CCOCCCNC(=O)c1c[nH]c2cc(C)ccc2c1=O`, the growth inhibition by setting is: under setting [1], -17.9%; (S. cerevisiae wild-type growth) 16.6% (inactive).

On to `CCOC(=O)C1=C(C)NC(SC)=NC1c1ccccc1` (stereo not drawn), for which the growth inhibition under setting [1] is -3.45% and the growth inhibition (S. cerevisiae wild-type growth) was -15.1% (inactive).

Regarding `Nc1nc(SCc2ccccc2Cl)n[nH]1`, the growth inhibition is 16.2% under setting [1] and -0.77% (inactive) (S. cerevisiae wild-type growth).

Take `Cc1ccc(S(=O)(=O)NC(=O)COc2ccccc2C)cc1`: the growth inhibition reads like this: under setting [1], 10.5%; (S. cerevisiae wild-type growth) 6.06% (inactive).

As to `CC(=O)Nc1ccccc1OC(=O)N1CCOCC1`, the growth inhibition by setting is: under setting [1], 2.94%; (S. cerevisiae wild-type growth) 27.7% (inactive).

Regarding `CC(Oc1ccc(Cl)cc1)c1ccnn1S(C)(=O)=O` (stereo not drawn), the growth inhibition is 10.8% under setting [1] and 28.1% (inactive) (S. cerevisiae wild-type growth).

For `CCCCOc1ccc(C(=O)NCc2ccncc2)cc1`, the growth inhibition by setting is: under setting [1], 18.6%; (S. cerevisiae wild-type growth) 33.8% (inactive).

Take `O=S1(=O)C=C(SCCN2CCCC2)c2ccccc21`: the growth inhibition reads like this: under setting [1], 13.5%; (S. cerevisiae wild-type growth) 27.4% (inactive).

As to `Cc1ccc(S(=O)(=O)N(c2cccc(C)c2)C2CCS(=O)(=O)C2)cc1` (stereo not drawn), the growth inhibition is, setting by setting: under setting [1], 0%; (S. cerevisiae wild-type growth) 8.71% (inactive).

With `CCCCNC(=O)C1CCCN(S(=O)(=O)c2ccc(S(=O)(=O)NCC(C)C)cc2)C1` (stereo not drawn), the growth inhibition under setting [1] stood at 28.2% and the growth inhibition (S. cerevisiae wild-type growth) was 0.77% (inactive).

With `Cc1ccc(-n2ccc(=O)c(C(=O)O)n2)cc1`, the growth inhibition is, setting by setting: under setting [1], 18.9%; (S. cerevisiae wild-type growth) 4.62% (inactive).

Regarding `COc1cccc2c1OCC1COc3c(c(=O)n(C)c(=O)n3C)C21` (stereo not drawn), the growth inhibition was 8.33% under setting [1] and 14.8% (inactive) (S. cerevisiae wild-type growth).

Turning to `Cc1ccc(C(=O)N2CCCC2)c(F)c1F`, the growth inhibition is, setting by setting: under setting [1], 20%; (S. cerevisiae wild-type growth) 0.21% (inactive).

On to `N#Cc1c(/N=C/N2CCCC2)oc(-c2ccccc2)c1-c1ccccc1`, for which the growth inhibition runs as follows: under setting [1], 7.69%; (S. cerevisiae wild-type growth) -15.7% (inactive).

On to `CCCCOc1ccc(N(CC(=O)NCC2CCCO2)C(=O)CCC(=O)Nc2cc(C)ccn2)cc1` (stereo not drawn), for which the growth inhibition is, setting by setting: under setting [1], -6.45%; (S. cerevisiae wild-type growth) -28.3% (inactive).

As for `CC(C)=C1SC(N2CCN(c3cccc(C)c3)CC2)=NC1=O`, the growth inhibition was 16.2% under setting [1] and 11.8% (inactive) (S. cerevisiae wild-type growth).

As to `COc1ccc(NC(=O)Cn2c(=O)n(Cc3ccco3)c(=O)c3ccccc32)cc1`, the growth inhibition runs as follows: under setting [1], -12.8%; (S. cerevisiae wild-type growth) -47.3% (inactive).

For `CC1CCc2c(sc3nc4n(c(=O)c23)CCS4)C1` (stereo not drawn), the growth inhibition was 15.4% under setting [1] and 36.9% (inactive) (S. cerevisiae wild-type growth).

Turning to `O=C(Cn1cnc2ccccc2c1=O)NCC1COc2ccccc2O1` (stereo not drawn), the growth inhibition under setting [1] was 10.9% and the growth inhibition (S. cerevisiae wild-type growth) is 3.57% (inactive).

With `Clc1cccc(N=C2NN=C(c3ccc4c(c3)OCCO4)CS2)c1`, the growth inhibition under setting [1] came to 5.13% and the growth inhibition (S. cerevisiae wild-type growth) was -0.77% (inactive).

As for `Cc1cc(=O)[nH]c(SCc2cccc(F)c2)n1`, the growth inhibition was 0% under setting [1] and 10.8% (inactive) (S. cerevisiae wild-type growth).

On to `C=CCc1ccc(OCCOc2cccc(/C=N/n3cnnc3)c2)c(OC)c1`, for which the growth inhibition is, setting by setting: under setting [1], -40.9%; (S. cerevisiae wild-type growth) 5% (inactive).

Consider `CS(=O)(=O)Nc1ccc(C(=O)N2CCCC2)cc1`, for which the growth inhibition under setting [1] worked out at 11.6% and the growth inhibition (S. cerevisiae wild-type growth) was 38.3% (inactive).

As to `COC(=O)/C(NC(C)=O)=C(\C)c1ccc(Cl)cc1`, the growth inhibition was -32.3% under setting [1] and 8.3% (inactive) (S. cerevisiae wild-type growth).

As to `COc1ccc(N2CCN(Cc3ccc(Br)s3)CC2)cc1`, the growth inhibition under setting [1] was 10% and the growth inhibition (S. cerevisiae wild-type growth) is 16.1% (inactive).

Regarding `COc1ccc(CN2CN(C(C)C)CSC2=S)cc1`, the growth inhibition was 81.8% under setting [1] and 44.7% (active) (S. cerevisiae wild-type growth).

Turning to `CC1CCC2(CC1)NC(=O)N(CC(=O)c1cccn1C)C2=O` (stereo not drawn), the growth inhibition under setting [1] amounted to -4.76% and the growth inhibition (S. cerevisiae wild-type growth) is 3% (inactive).

Regarding `O=C(CN1CCOCC1)Nc1ccccc1`, the growth inhibition is, setting by setting: under setting [1], 12.8%; (S. cerevisiae wild-type growth) 11.2% (inactive).

Turning to `COc1cc(S(=O)(=O)N(Cc2cccs2)C2CC2)ccc1-n1cnnn1`, the growth inhibition is, setting by setting: under setting [1], -4.17%; (S. cerevisiae wild-type growth) 13% (inactive).

For the compound `COc1ccc(C)cc1S(=O)(=O)NCCc1ccccc1`, the growth inhibition under setting [1] worked out at 12.9% and the growth inhibition (S. cerevisiae wild-type growth) is 4.64% (inactive).

Values taken from PubChem BioAssay AID685 (PCMD, 2007).
